Results from ChEMBL document CHEMBL4219233, “Discovery and evaluation of nNav1.5 sodium channel blockers with potent cell invasion inhibitory activity in breast cancer cells” (Bioorg Med Chem, 2018).

Experiments:
[1] = target: T1, Sodium channel protein type 5 subunit alpha (Homo sapiens, UniProt Q14524); assay: Inhibition of neonatal Nav1.5 in human MDA-MB-231 cells assessed as reduction in inward sodium peak current by measuring half activation potential at 10 uM at -100 mV holding potential after 5 to 10 mins by whole cell patch clamp method (reference value: -30.7 +/- 0.9 mV); format: cell-based; conditions: mda-mb-231, 10 µM
Target sequence in this assay (Q14524 whole entry): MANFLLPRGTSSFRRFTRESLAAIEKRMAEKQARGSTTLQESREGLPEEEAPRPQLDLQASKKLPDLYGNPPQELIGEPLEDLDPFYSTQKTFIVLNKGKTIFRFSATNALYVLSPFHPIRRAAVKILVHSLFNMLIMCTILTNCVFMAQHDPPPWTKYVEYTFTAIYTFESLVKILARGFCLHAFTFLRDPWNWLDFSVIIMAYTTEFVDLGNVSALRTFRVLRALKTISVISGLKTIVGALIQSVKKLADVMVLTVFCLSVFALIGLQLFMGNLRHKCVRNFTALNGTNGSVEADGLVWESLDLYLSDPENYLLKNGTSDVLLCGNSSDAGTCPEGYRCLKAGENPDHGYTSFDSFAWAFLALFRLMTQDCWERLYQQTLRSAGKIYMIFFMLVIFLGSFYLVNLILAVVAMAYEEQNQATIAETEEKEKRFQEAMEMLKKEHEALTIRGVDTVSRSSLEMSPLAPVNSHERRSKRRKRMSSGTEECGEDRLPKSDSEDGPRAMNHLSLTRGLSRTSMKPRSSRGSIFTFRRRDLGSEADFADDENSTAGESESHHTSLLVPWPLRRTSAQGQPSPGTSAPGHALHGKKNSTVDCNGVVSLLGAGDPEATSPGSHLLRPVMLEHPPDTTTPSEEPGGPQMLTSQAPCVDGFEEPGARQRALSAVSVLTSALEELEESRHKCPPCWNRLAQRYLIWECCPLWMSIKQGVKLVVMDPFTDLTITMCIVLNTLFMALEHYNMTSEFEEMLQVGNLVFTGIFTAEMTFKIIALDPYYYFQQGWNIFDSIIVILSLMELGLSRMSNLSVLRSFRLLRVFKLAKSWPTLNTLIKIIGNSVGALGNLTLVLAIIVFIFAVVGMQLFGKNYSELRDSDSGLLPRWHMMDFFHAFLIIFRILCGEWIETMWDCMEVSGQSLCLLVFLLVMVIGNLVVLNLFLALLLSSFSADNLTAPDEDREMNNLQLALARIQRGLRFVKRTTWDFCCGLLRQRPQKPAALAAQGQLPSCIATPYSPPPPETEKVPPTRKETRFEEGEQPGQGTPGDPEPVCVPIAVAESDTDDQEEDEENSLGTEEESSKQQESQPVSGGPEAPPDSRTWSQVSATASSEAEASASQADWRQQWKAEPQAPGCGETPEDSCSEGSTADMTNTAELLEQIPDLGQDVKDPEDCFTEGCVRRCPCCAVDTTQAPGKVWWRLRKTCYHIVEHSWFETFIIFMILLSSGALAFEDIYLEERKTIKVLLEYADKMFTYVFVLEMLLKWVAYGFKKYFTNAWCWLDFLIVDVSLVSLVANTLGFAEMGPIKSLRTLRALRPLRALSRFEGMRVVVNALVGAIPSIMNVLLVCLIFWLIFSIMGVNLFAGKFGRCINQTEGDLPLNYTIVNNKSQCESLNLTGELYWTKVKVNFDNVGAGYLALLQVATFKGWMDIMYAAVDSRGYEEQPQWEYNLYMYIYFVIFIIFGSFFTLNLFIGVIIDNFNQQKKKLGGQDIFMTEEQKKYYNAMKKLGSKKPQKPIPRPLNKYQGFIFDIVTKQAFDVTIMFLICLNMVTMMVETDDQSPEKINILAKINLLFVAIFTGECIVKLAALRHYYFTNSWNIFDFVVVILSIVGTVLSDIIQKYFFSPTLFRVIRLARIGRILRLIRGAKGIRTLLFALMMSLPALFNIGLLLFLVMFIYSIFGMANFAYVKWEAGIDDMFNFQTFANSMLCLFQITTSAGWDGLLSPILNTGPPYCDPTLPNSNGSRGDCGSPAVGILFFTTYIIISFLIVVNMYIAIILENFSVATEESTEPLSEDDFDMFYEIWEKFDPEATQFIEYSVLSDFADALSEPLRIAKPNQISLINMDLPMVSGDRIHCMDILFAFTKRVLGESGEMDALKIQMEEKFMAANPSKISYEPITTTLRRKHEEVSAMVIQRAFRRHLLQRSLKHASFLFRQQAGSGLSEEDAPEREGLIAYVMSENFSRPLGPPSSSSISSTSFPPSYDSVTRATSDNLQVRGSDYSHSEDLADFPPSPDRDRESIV

[2] = target: T1, Sodium channel protein type 5 subunit alpha; assay: Inhibition of neonatal Nav1.5 in human MDA-MB-231 cells assessed as reduction in inward sodium peak current at 10 uM at -100 mV holding potential after 5 to 10 mins by whole cell patch clamp method relative to control; format: cell-based; conditions: MDA-MB-231, human
Outline: (§1)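 Whole-cell voltage clamp is used, with capacitance and series resistance compensated 60% and P/2 leak subtraction. Cells are perifused with PSS (mM: NaCl 140, KCl 4, MgCl2 1, CaCl2 2, NaH2PO4 0.33, glucose 11.1, HEPES 10; pH 7.4), with or without compound (final 0.2% DMSO), for 5–10 min. Peak INa is evoked by 30 ms steps from −100 to −5 mV. Percent block is taken from peak current. The concentration-response over 0.1–100 μM is Hill-fitted.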
Target sequence in this assay (Q14524 whole entry): as above

MDA-MB-231 [3] = assay: Anti-invasive activity against human MDA-MB-231 cells at 0.1 uM after 24 hrs by Hema staining based microscopic method relative to control; format: functional; conditions: MDA-MB-231, 24 h
Outline: (§2)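 Matrigel-coated transwell invasion chambers are hydrated 2 h at 37 °C, with 5% FBS/DMEM above and 10% FBS/DMEM below as chemoattractant. 4 × 10^4 cells go in the upper chamber. Compound or vehicle (0.2% DMSO in PBS) is added to both chambers. After 24 h at 37 °C, 5% CO2, invaded cells are fixed, Hema-stained and counted in five membrane regions. Counts are normalized to solvent control, mean ± SD.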

[4] = target: T1, Sodium channel protein type 5 subunit alpha; assay: Inhibition of neonatal Nav1.5 in human MDA-MB-231 cells assessed as reduction in inward sodium peak current at 100 uM at -100 mV holding potential after 5 to 10 mins by whole cell patch clamp method relative to control; format: cell-based; conditions: MDA-MB-231, human
Outline: (§3)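 Whole-cell voltage clamp on MDA-MB-231 cells grown in 5% FBS DMEM, with 60% capacitance and series-resistance compensation and P/2 leak subtraction. Cells were perifused with PSS (mM: NaCl 140, KCl 4, MgCl2 1, CaCl2 2, NaH2PO4 0.33, glucose 11.1, HEPES 10; pH 7.4) with 0.2% DMSO, and compound was applied 5–10 min (final 0.1–100 μM). Peak INa was evoked by 30 ms steps from −100 to −5 mV. Percent block was taken against control, followed by wash-out.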
Target sequence in this assay (Q14524 whole entry): as above

[5] = target: T1, Sodium channel protein type 5 subunit alpha; assay: Reversible inhibition of neonatal Nav1.5 in human MDA-MB-231 cells assessed as reduction in sodium peak current elecited for membrane depolarization from -100 mV to -5 mV by measuring remaining current amplitude at 0.1 to 100 uM at -100 mV holding potential treated for 5 to 10 mins followed by compound washout by whole cell patch clamp method relative to control
Target sequence in this assay (Q14524 whole entry): as above

[6] = target: T1, Sodium channel protein type 5 subunit alpha; assay: Inhibition of neonatal Nav1.5 in human MDA-MB-231 cells assessed as reduction in inward sodium peak current by measuring half inactivation potential at 10 uM at -100 mV holding potential after 5 to 10 mins by whole cell patch clamp method (reference value: -66 +/- 2.5 mV); format: cell-based; conditions: mda-mb-231, 10 µM
Target sequence in this assay (Q14524 whole entry): as above

MDA-MB-231 [7] = assay: Anti-invasive activity against human MDA-MB-231 cells at 1 uM after 24 hrs by Hema staining based microscopic method relative to control; format: functional; conditions: MDA-MB-231, 24 h; outline: as §2
[8] = Cytotoxicity against human MDA-MB-231 cells assessed as reduction in cell viability after 24 hrs by MTS assay; format: cell-based
Outline: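 Cells are seeded at 10^4/well in 5% FBS/DMEM and grown 24 h at 37 °C, 5% CO2. They are then exposed 24 h to 1, 5, 10 or […] μM compound or vehicle (0.25% DMSO in PBS), with 5 wells per concentration. MTS is added for 30 min and absorbance read at 490 nm. The maximum non-toxic concentration is judged against vehicle, mean of five repeats.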

[9] = target: T1, Sodium channel protein type 5 subunit alpha; assay: Inhibition of neonatal Nav1.5 in human MDA-MB-231 cells assessed as reduction in inward sodium peak current at 1 uM at -100 mV holding potential after 5 to 10 mins by whole cell patch clamp method relative to control; format: cell-based; conditions: MDA-MB-231, human; outline: as §3
Target sequence in this assay (Q14524 whole entry): as above

[10] = target: T1, Sodium channel protein type 5 subunit alpha; assay: Inhibition of neonatal Nav1.5 in human MDA-MB-231 cells assessed as reduction in inward sodium peak current at -100 mV holding potential after 5 to 10 mins by whole cell patch clamp method; format: cell-based; outline: as §1
Target sequence in this assay (Q14524 whole entry, looked up): as the sequence (Q14524 whole entry) above

[11] = target: T1, Sodium channel protein type 5 subunit alpha; assay: Irreversible inhibition of neonatal Nav1.5 in human MDA-MB-231 cells assessed as reduction in sodium peak current elecited for membrane depolarization from -100 mV to -5 mV at -100 mV holding potential treated for 5 to 10 mins followed by compound washout by whole cell patch clamp method relative to control; format: cell-based; outline: as §3
[12] = target: T1, Sodium channel protein type 5 subunit alpha; assay: Inhibition of neonatal Nav1.5 in human MDA-MB-231 cells assessed as reduction in inward sodium peak current by measuring half inactivation potential at 10 uM at -100 mV holding potential after 5 to 10 mins by whole cell patch clamp method (reference value: -71.6 +/- 0.4 mV); format: cell-based; conditions: mda-mb-231, 10 µM
[13] = target: T1, Sodium channel protein type 5 subunit alpha; assay: Inhibition of neonatal Nav1.5 in human MDA-MB-231 cells assessed as reduction in inward sodium peak current by measuring half activation potential at 10 uM at -100 mV holding potential after 5 to 10 mins by whole cell patch clamp method (reference value: -33 +/- 1.2 mV); format: cell-based; conditions: mda-mb-231, 10 µM
MDA-MB-231 [14] = conditions: Homo sapiens, 30 uM

Row | Structure (SMILES) | inhibition at 10 µM [2] [%] | inhibition at 0.1 µM (MDA-MB-231 [3]) [%] | inhibition at 100 µM [4] [%] | inhibition at 1 µM (MDA-MB-231 [7]) [%] | MNTC at 24 h [8] [µM] | inhibition at 1 µM [9] [%] | IC50 [10] [µM] | other results
1 | Fc1ccc(CCCCNCCCN2CCCCC2)cc1 | 60 | 20 | > 95 | 28 | > 25 | 25 | 5.9 | V1/2 [1]: -36.8 mV; Activity [5]: 17.4%; V1/2 [6]: -77.5 mV
2 | Fc1ccc(C(CCCNCCc2ccccc2)c2ccc(F)cc2)cc1 | 30 |  |  |  | 10 |  |  | 
3 | Fc1ccc(C(CCCNCCCN2CCCCC2)c2ccc(F)cc2)cc1 | 50 | 20 | > 95 | 30.3 | 5 | 34.9 | 4.8 | inhibition (INH) [11]: Dose-dependent effect; V1/2 [12]: -88.6 mV; V1/2 [13]: -34.9 mV
4 | CC(C)(C)CCCCNCCCN1CCCCC1 | 30 |  |  |  | 10 |  |  | 
5 | Fc1ccc(C(CCCNCCCc2ccccc2)c2ccc(F)cc2)cc1 | 30 |  |  |  | 10 |  |  | 
6 | NC1=N[C@H](O)[C@H]2[C@H]3O[C@]4(O)O[C@@H]([C@@H](O)[C@@]2(N1)[C@@H]4O)[C@]3(O)CO [TETRODOTOXIN] |  |  |  |  | 30 |  |  | inhibition (MDA-MB-231 [14]): 31.5%
